Source: ChEMBL document CHEMBL4813978 (Bioorg Med Chem Lett, 2021)

How the values were obtained:
[1] = Glutathione reactivity of compound assessed as compound-dGSH conjugate formation incubated by fluorescence detector; type: physicochemical
How it was run: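 Test compounds incubated with dansyl-glutathione (dGSH) and a human hepatocyte microsome fraction. The test compound–dGSH conjugate was quantified by fluorescence detection and reported as μmol/L.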

[2] = molecular target: T1, Muscarinic acetylcholine receptor M1 (Homo sapiens, UniProt P11229); test: Agonist activity at muscarinic M1 receptor (unknown origin) expressed in CHO cells; type: functional, cell-based
T1 sequence (P11229 whole entry): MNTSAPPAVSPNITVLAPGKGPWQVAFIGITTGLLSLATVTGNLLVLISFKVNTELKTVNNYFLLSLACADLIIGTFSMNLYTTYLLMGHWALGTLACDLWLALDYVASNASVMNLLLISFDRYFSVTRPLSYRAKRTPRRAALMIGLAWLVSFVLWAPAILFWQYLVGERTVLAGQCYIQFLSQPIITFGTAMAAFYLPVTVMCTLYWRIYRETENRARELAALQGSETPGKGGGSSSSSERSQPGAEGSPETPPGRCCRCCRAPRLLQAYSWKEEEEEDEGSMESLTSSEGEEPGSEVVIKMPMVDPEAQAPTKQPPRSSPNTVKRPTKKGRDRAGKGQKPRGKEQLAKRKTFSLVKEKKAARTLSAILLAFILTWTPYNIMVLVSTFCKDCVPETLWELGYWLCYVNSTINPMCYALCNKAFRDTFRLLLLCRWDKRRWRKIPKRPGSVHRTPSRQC

[3] = molecular target: T2, Muscarinic acetylcholine receptor M2 (Homo sapiens, UniProt P08172); test: Agonist activity at muscarinic M2 receptor (unknown origin) expressed in CHO cells; type: functional, cell-based
T2 sequence (P08172 whole entry): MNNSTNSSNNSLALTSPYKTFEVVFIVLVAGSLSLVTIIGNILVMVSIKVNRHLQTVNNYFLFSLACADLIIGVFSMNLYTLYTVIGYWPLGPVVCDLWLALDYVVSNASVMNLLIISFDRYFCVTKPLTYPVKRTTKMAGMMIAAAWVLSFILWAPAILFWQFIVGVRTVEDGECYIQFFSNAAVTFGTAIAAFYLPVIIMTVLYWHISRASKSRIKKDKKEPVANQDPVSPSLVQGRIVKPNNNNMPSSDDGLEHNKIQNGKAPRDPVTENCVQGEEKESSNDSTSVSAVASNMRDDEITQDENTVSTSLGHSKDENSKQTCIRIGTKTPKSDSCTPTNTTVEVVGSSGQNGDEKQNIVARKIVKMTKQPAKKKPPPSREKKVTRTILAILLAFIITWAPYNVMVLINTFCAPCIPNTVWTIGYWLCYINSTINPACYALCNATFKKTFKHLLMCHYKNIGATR
How it was run: (§1)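 Agonist-mode EC50 with Emax. Emax given as mean ± SE of two or more experiments.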

[4] = molecular target: Muscarinic acetylcholine receptor M3 (Homo sapiens, UniProt P20309); test: Agonist activity at muscarinic M3 receptor (unknown origin) expressed in CHO cells; type: functional, cell-based
[5] = molecular target: T3, Muscarinic acetylcholine receptor M4 (Homo sapiens, UniProt P08173); test: Agonist activity at muscarinic M4 receptor (unknown origin) expressed in CHO cells; type: functional, cell-based; how it was run: as §1
T3 sequence (P08173 whole entry): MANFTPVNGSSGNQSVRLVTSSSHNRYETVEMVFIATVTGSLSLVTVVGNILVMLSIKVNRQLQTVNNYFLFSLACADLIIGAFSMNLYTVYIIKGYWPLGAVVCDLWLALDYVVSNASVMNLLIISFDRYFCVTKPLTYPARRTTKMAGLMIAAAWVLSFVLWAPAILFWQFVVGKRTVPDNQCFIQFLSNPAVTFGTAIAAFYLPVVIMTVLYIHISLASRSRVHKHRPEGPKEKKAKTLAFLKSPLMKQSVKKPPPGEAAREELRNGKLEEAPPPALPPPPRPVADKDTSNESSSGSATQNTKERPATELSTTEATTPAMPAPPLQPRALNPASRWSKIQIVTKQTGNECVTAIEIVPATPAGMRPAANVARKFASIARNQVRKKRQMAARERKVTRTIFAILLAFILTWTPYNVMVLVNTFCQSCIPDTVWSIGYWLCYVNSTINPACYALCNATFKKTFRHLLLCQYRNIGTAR

[6] = Ratio of drug level in brain to plasma in po dosed mouse after 1 hr; type: ADME, organism-based; settings: read-out: BPR
[7] = Drug concentration in po dosed mouse plasma measured after 1 hr; type: ADME, organism-based
[8] = Drug concentration in po dosed mouse brain measured after 1 hr; type: ADME, organism-based; settings: read-out: Drug uptake
D(2) dopamine receptor = D(2) dopamine receptor (Homo sapiens, UniProt P14416); test: Antagonist activity at human D2 receptor expressed in CHO cells assessed as inhibition of dopamine-induced calcium accumulation; type: functional, cell-based
D(1A) dopamine receptor = D(1A) dopamine receptor (Homo sapiens, UniProt P21728); test: Antagonist activity at human D1 receptor expressed in CHO cells assessed as inhibition of dopamine-induced calcium accumulation; type: functional, cell-based
D(1A) dopamine receptor, sequence (P21728 whole entry): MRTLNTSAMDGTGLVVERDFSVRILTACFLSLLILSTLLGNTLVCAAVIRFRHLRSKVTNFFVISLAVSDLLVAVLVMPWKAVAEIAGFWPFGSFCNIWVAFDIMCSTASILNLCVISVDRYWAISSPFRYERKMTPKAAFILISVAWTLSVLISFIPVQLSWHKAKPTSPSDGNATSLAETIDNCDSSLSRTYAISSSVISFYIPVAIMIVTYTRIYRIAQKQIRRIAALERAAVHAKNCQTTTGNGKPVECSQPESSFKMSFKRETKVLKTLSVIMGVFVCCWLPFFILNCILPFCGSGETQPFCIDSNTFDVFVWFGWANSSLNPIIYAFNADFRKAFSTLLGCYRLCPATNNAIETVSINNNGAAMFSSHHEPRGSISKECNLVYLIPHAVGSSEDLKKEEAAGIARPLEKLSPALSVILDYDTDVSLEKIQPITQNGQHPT

D(2) dopamine receptor, sequence (P14416 whole entry): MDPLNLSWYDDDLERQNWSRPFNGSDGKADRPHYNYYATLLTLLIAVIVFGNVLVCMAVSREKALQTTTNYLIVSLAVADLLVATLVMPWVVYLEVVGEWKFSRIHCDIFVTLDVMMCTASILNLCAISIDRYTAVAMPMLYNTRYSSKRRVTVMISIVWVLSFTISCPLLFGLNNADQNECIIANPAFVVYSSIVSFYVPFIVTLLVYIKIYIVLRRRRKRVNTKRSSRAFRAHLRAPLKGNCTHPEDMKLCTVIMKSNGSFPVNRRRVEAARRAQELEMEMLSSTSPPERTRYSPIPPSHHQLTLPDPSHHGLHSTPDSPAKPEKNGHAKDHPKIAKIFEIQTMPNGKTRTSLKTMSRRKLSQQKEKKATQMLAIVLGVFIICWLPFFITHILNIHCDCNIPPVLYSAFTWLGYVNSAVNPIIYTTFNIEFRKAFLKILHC
Muscarinic acetylcholine receptor M3, sequence (P20309 whole entry): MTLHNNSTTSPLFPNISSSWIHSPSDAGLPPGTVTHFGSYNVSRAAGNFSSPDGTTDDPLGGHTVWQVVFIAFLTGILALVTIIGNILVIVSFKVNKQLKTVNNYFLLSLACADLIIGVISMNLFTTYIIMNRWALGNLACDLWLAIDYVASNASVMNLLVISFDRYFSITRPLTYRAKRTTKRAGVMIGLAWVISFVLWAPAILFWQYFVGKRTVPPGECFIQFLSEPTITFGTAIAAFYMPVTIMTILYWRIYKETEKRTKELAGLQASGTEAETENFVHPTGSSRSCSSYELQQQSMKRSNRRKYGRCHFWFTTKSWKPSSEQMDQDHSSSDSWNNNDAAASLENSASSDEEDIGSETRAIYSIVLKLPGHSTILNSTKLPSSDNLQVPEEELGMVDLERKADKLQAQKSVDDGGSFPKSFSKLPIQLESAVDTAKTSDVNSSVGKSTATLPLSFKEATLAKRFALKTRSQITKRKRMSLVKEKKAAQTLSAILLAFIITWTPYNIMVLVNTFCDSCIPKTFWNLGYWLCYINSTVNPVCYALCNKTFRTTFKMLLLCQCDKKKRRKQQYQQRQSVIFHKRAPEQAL

EC50 [3] [µM]	EC50 [4] [µM]	Kp at 1 h [6]	concentration at 1 h [7] [nM]	Ki (D(1A) dopamine receptor) [µM]	SMILES	Activity [1] [µmol/L]	EC50 [2] [µM]	EC50 [5] [µM]	concentration at 1 h [8] [nM]	Ki (D(2) dopamine receptor) [µM]
–	–	–	–	–	CN1CCN(C2=Nc3cc(Cl)ccc3Nc3ccccc32)CC1 [CLOZAPINE]	7.5	–	–	–	–
> 10	> 10	5.2	360	–	Cc1ccc2c(c1)N=C(C1=CCN(C)CC1)c1cc(F)ccc1N2	–	0.31	> 10	1840	–
–	–	–	–	–	CCN1CC=C(C2=Nc3cc(Cl)ccc3Nc3ccc(F)cc32)CC1	0.27	> 10	> 10	–	0.34
–	–	–	–	–	CC(C)N1CC=C(C2=Nc3cc(Cl)ccc3Nc3ccc(F)cc32)CC1	0.29	> 10	> 10	–	–
–	–	–	–	–	CN1CC=C(C2=Nc3cc(F)ccc3Nc3ccc(Cl)cc32)CC1	–	> 10	> 10	–	0.108
–	–	–	–	–	COc1ccc2c(c1)C(C1=CCN(C)CC1)=Nc1cc(C)ccc1N2	0.07	> 10	> 10	–	0.329
–	–	–	–	–	CCc1ccc2c(c1)C(C1=CCN(C)CC1)=Nc1cc(C)ccc1N2	–	> 10	> 10	–	–
–	–	–	–	–	CCc1ccc2c(c1)C(C1=C[C@H](C)N(C)CC1)=Nc1cc(Cl)ccc1N2	–	> 10	–	–	–
–	–	–	–	–	Cc1ccc2c(c1)N=C(C1=C[C@H](C)N(C)CC1)c1cc(F)ccc1N2	–	> 10	–	–	–
> 10	> 10	–	–	0.035	CN1CC=C(C2=Nc3cc(Cl)ccc3Nc3ccc(F)cc32)CC1	0.3	4.7	> 10	–	0.41
> 10	0.67	–	–	0.08	Clc1ccc2c(c1)N=C(N1CCNCC1)c1ccccc1N2 [N-DESMETHYLCLOZAPINE]	–	0.048	–	–	0.489
> 10	0.64	–	–	–	CN1CC=C(C2=Nc3cc(Cl)ccc3Nc3ccccc32)CC1	0.21	0.35	> 10	–	–

SMILES	EC50 [3] [µM]	EC50 [4] [µM]	Kp at 1 h [6]	concentration at 1 h [7] [nM]	Ki (D(1A) dopamine receptor) [µM]	Activity [1] [µmol/L]	EC50 [2] [µM]	EC50 [5] [µM]	concentration at 1 h [8] [nM]	Ki (D(2) dopamine receptor) [µM]
Cc1ccc2c(c1)N=C(C1=CCNCC1)c1cc(F)ccc1N2	> 10	> 10	–	–	–	–	> 10	> 10	63	–
Fc1ccc2c(c1)C(C1=CCNCC1)=Nc1cc(Cl)ccc1N2	> 10	> 10	–	–	–	–	> 10	> 10	–	–
Cc1ccc2c(c1)N=C(C1=CCN(C)CC1)c1cc(C)ccc1N2	–	–	–	–	0.057	0.22	> 10	> 10	–	0.694
